Laboratory results as given in article PMC6438848 (Saudi Pharmaceutical Journal : SPJ, 2018).

How the values were obtained:
[1] = system: MV-4-11 cells (biphenotypic B myelomonocytic leukemia); assay: In vitro antiproliferative assay; type: cell-based, human; conditions: for IC50: Homo sapiens, MV4-11, 72 h, read-out: IC50 ± SD
[2] = system: MCF-7 cells (human breast carcinoma); assay: In vitro antiproliferative assay; type: cell-based; conditions: for IC50: Homo sapiens, MCF7, 72 h, read-out: IC50 ± SD
[3] = system: JURKAT cells (human leukemic T-cell lymphoblast); assay: In vitro antiproliferative assay; type: cell-based; conditions: for IC50: Homo sapiens, Jurkat, 72 h, read-out: IC50 ± SD
[4] = system: HT-29 cells (human colon adenocarcinoma); assay: In vitro antiproliferative assay; type: cell-based; conditions: for IC50: Homo sapiens, HT-29, 72 h, read-out: IC50 ± SD
[5] = system: Hep-G2 cells (human hepatocellular carcinoma); assay: In vitro antiproliferative assay; type: cell-based; conditions: for IC50: Homo sapiens, HepG2, 72 h, read-out: IC50 ± SD
[6] = system: HeLa cells (human cervical carcinoma); assay: In vitro antiproliferative assay; type: cell-based; conditions: for IC50: Homo sapiens, 72 h, read-out: IC50 ± SD
[7] = system: Du-145 cells (human prostate carcinoma); assay: In vitro antiproliferative assay; type: cell-based; conditions: for IC50: Homo sapiens, DU-145, 72 h, read-out: IC50 ± SD
[8] = system: MCF-10A normal human mammary gland epithelial cells; assay: cells; type: cell-based; conditions: for IC50: Homo sapiens, MCF-10A, 72 h, read-out: IC50 ± SD; for cytotoxic activity against MCF-10A, times lower than against cancer cell lines: MCF-10A vs MCF-7, JURKAT, HT-29, Hep-G2, HeLa, Du-145, DAUDI; for cytotoxic activity against MCF-10A, times lower than against cancer cells: MCF-10A vs MV4-11 (cancer cell lines)
[9] = Determination of lipophilicity by RP UPLC; type: physicochemical; conditions: for -S (slope of the regression curve): log k = log kw + SΦ; for log kw (capacity factor of the analyte in pure water): Kinetex C18, methanol 0.65-0.95 v/v, 25 °C
Summary of the method: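 Kinetex C18 column (150 × 4.6 mm, 2.6 µm) on a UPLC with UV detection at 254 nm. Test compound was dissolved in methanol at 10 µg/ml. Isocratic methanol fractions ran at 0.5 ml/min and 25 °C. Dead time was taken from uracil. log k was regressed linearly on methanol fraction Φ (Soczewiński–Wachtmeister), giving log kw as the intercept and S as the slope.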

[10] = system: DAUDI cells (Burkitt lymphoma); assay: In vitro antiproliferative assay; type: cell-based, human; conditions: for IC50: Homo sapiens, Daudi, 72 h, read-out: IC50 ± SD
[11] = system: human cancer cell lines (MV-4-11, MCF-7, JURKAT, HT-29, Hep-G2, HeLa, Du-145, DAUDI); assay: In vitro antiproliferative assay, summary over several cancer cell lines; type: cell-based; conditions: read-out: IC50 values in relation to other cell lines

Structure (SMILES) | IC50 [1] | IC50 [2] | IC50 [3] | IC50 [4] | IC50 [5] | IC50 [6] | IC50 [7] | IC50 [8] | Φ0 lipophilicity parameter (−log kw/S) [9] | -S (slope of the regression curve) [9] | IC50 [10] | log kw (capacity factor of the analyte in pure water) [9] | cytotoxic activity against MCF-10A, times lower than against cancer cell lines [8] | cytotoxic activity against MCF-10A, times lower than against cancer cells [8] | IC50 [11] | other results
CC(=O)c1ccc([N+]2=NN(CCCl)CC2)cc1.[Cl-] [2a, 3-(4-Acetylphenyl)-1-(2-chloroethyl)-4,5-dihydro-1H-1,2,3-triazol-3-ium chloride] | 13.4 ± 5.94 µg/mL | 45.1 ± 1.65 µg/mL | 66.2 ± 13.4 µg/mL | 49.3 ± 17.4 µg/mL | 38.5 ± 12.3 µg/mL | 39.4 ± 9.77 µg/mL | 89 ± 9.31 µg/mL | 80 ± 8.43 µg/mL | 1.958 | 0.755 | – | – | – | – | – | –
ClCCN1CC[N+](c2ccccc2)=N1.[Cl-] [2b, 1-(2-Chloroethyl)-3-phenyl-4,5-dihydro-1H-1,2,3-triazol-3-ium chloride] | 44.6 ± 4.37 µg/mL | 50.4 ± 8.08 µg/mL | 68.5 ± 6.36 µg/mL | 48.9 ± 18.7 µg/mL | 37.9 ± 17.1 µg/mL | 39.4 ± 11.5 µg/mL | – | – | 1.519 | 1.318 | 40.2 ± 4.29 µg/mL | −2.002 | – | – | – | –
Cc1ccc([N+]2=NN(CCCl)CC2)cc1.[Cl-] [2c, 1-(2-Chloroethyl)-3-p-tolyl-4,5-dihydro-1H-1,2,3-triazol-3-ium chloride] | 5.42 ± 2.52 µg/mL | 19.8 ± 3.02 µg/mL | 13.1 ± 0.503 µg/mL | 16.2 ± 7.37 µg/mL | 23.8 ± 5.36 µg/mL | 18.1 ± 7.04 µg/mL | 36.4 ± 5.29 µg/mL | 61.6 ± 13.1 µg/mL | 1.338 | 2.000 | 4.91 ± 1.53 µg/mL | – | 1–5 times | 6–11 times | 12.5 to 36.4 µg/mL | –
FC(F)(F)c1cccc([N+]2=NN(CCCl)CC2)c1.[Cl-] [2d, 1-(2-Chloroethyl)-3-(3-(trifluoromethyl)phenyl)-4,5-dihydro-1H-1,2,3-triazol-3-ium chloride] | 5.59 ± 3.03 µg/mL | 16.5 ± 4.14 µg/mL | 24.3 ± 1.22 µg/mL | 31.7 ± 5.45 µg/mL | 14.9 ± 1.08 µg/mL | 22.7 ± 2.98 µg/mL | 30.9 ± 3.15 µg/mL | 32.6 ± 2.79 µg/mL | 1.204 | 2.802 | 17.6 ± 2.29 µg/mL | −3.373 | 1–5 times | 6–11 times | 12.5 to 36.4 µg/mL | –
ClCCN1CC[N+](c2ccc(Cl)cc2)=N1.[Cl-] [2e, 1-(2-Chloroethyl)-3-(4-chlorophenyl)-4,5-dihydro-1H-1,2,3-triazol-3-ium chloride] | 7.69 ± 3.17 µg/mL | 15.1 ± 2.77 µg/mL | 13.6 ± 3 µg/mL | 31.9 ± 8.14 µg/mL | 14.9 ± 4.66 µg/mL | 12.5 ± 2.23 µg/mL | 30.1 ± 10.2 µg/mL | 49.3 ± 15.5 µg/mL | 1.196 | 2.928 | 13.6 ± 3.66 µg/mL | −3.503 | 1–5 times | 6–11 times | 12.5 to 36.4 µg/mL | –
CCOC(=O)c1ccc([N+]2=NN(CCCl)CC2)cc1.[Cl-] [2f, 1-(2-Chloroethyl)-3-(4-(ethoxycarbonyl)phenyl)-4,5-dihydro-1H-1,2,3-triazol-3-ium chloride] | 6.16 ± 1.76 µg/mL | 20.9 ± 2.19 µg/mL | 36 ± 7.11 µg/mL | 5.59 ± 0.632 µg/mL | 27.8 ± 10.1 µg/mL | 23.5 ± 3.32 µg/mL | 22.8 ± 10.1 µg/mL | 42 ± 17.3 µg/mL | 1.301 | 2.259 | 61.9 ± 24.8 µg/mL | – | – | 6–11 times | – | –
O=[N+]([O-])c1ccc([N+]2=NN(CCCl)CC2)cc1.[Cl-] [2g, 1-(2-Chloroethyl)-3-(4-nitrophenyl)-4,5-dihydro-1H-1,2,3-triazol-3-ium chloride] | 14.1 ± 7.75 µg/mL | 23.9 ± 7.48 µg/mL | 49.1 ± 14.1 µg/mL | 47.6 ± 3.42 µg/mL | 32.1 ± 1.4 µg/mL | 29 ± 5.35 µg/mL | 34.1 ± 1.35 µg/mL | 36.6 ± 9.52 µg/mL | 2.532 | 0.594 | – | – | – | – | – | –
Fc1ccc([N+]2=NN(CCCl)CC2)cc1.[Cl-] [2i, 1-(2-Chloroethyl)-3-(4-fluorophenyl)-4,5-dihydro-1H-1,2,3-triazol-3-ium chloride] | 51.4 ± 11.9 µg/mL | 61.4 ± 21.8 µg/mL | – | – | 70.2 ± 13.9 µg/mL | 51.3 ± 14.7 µg/mL | – | – | 1.824 | 1.027 | 75.6 ± 17.8 µg/mL | −1.873 | – | – | – | –
N.N.[Cl][Pt][Cl] [cis-platin, reference compound] | – | – | – | – | – | – | – | – | – | – | – | – | – | – | – | IC50 ± SD ([1]; MV-4-11, 72 h exposure, MTT): 0.76 ± 0.184 µg/mL; IC50 ± SD ([2]; MCF-7, 72 h exposure, SRB): 1.73 ± 0.443 µg/mL; IC50 ± SD ([3]; JURKAT, 72 h exposure, MTT): 0.24 ± 0.056 µg/mL; IC50 ± SD ([4]; HT-29, 72 h exposure, SRB): 3.63 ± 0.715 µg/mL; IC50 ± SD ([5]; Hep-G2, 72 h exposure, SRB): 0.68 ± 0.147 µg/mL; IC50 ± SD ([6]; 72 h exposure, SRB): 0.37 ± 0.137 µg/mL; IC50 ± SD ([7]; Du-145, 72 h exposure, SRB): 0.59 ± 0.086 µg/mL; IC50 ± SD ([10]; DAUDI, 72 h exposure, MTT): 1.07 ± 0.208 µg/mL; IC50 ± SD ([8]; MCF-10A normal cells, 72 h exposure, SRB): 4.65 ± 1.171 µg/mL
